RAD52 inh: inhibitors of human RAD52 DNA annealing. P43351. recombinant RAD52 DNA annealing, FRET fluorescence. inhibition, % at 18.7 µM. 360,000 compounds, 0.46% hits. AID 651710;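 active = every replicate showing at least 50% inhibition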
AF4-AF9 inh: blocks AF4 peptide binding to human AF9; 350,000 compounds, 0.47% hits; AlphaScreen, biotin-AF4 peptide binding to FLAG-AF9; P42568; AID 651704; inhibition, % at 10 µM;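 active = every replicate reaching a set inhibition limit, whatever the replicate mean, cut at about 25% in these data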
S100A4 inh HTS: blocks human S100A4 binding to myosin IIA peptide; P26447; S100A4/TAMRA-MyoIIA peptide fluorescence polarization; inhibition, % at 10.7 µM; 360,000 compounds, 0.14% hits;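 active = mean inhibition of at least 70% across replicates, with every replicate also reaching that level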
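System – human S100A4 monomer protein, biochemical binding assay · Buffer or medium – Calcium-containing HEPES buffer, pH 7.2 · Timing – 5 min between mix addition and reading · Also added – TAMRA-labelled myosin IIA heavy-chain peptide probe, 5 nM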
ERAP1 inh: blocks human ERAP1 aminopeptidase activity; 340,000 compounds, 0.15% hits; inhibition, % at 10.7 µM; recombinant ERAP1, Leu-AMC fluorescence, 60 min; Q9NZ08;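 active = mean replicate inhibition of at least 30%, or all replicates individually reaching that 30% level; inactive = mean below 30% and not every replicate reaching it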
Target sequence (Q9NZ08 whole entry, looked up): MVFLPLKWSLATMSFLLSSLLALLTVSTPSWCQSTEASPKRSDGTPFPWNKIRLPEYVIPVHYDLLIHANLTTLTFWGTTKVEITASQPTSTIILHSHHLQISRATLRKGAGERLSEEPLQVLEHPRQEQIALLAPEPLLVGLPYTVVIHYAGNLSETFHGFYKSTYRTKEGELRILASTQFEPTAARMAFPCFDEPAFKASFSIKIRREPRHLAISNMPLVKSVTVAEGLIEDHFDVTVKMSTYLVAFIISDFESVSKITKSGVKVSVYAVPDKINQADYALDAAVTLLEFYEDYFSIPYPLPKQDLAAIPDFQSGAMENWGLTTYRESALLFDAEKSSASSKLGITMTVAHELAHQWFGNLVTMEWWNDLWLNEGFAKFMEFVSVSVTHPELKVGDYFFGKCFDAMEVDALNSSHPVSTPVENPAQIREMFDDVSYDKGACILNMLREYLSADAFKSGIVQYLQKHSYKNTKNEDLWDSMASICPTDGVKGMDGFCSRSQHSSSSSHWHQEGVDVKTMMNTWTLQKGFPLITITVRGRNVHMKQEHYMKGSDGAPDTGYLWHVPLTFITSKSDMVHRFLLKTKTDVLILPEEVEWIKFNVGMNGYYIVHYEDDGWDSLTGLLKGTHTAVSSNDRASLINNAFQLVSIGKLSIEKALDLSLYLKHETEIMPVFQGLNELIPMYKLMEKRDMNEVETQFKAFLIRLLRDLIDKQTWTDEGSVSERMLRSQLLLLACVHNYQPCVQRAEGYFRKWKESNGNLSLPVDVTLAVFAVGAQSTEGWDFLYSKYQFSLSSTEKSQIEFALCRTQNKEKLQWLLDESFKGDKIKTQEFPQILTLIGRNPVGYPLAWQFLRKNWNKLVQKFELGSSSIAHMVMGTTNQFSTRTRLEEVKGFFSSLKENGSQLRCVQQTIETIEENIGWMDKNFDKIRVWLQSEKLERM
GSIS activator: primary screen for activators of insulin secretion dependent on glucose, INS-1E cells, GLuc reporter luminescence | 370,000 compounds, 0.61% hits | INS-1E GLuc reporter insulin secretion, 2-3 h | activation, % at 16.6 µM;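 active = lowest replicate activation of at least 40%, so every replicate reaches that level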
Hits are given with their value. Compounds with a hit are over-represented: about 1.5% of the library has one in this group of screens.

Screening O=[N+]([O-])c1ccc(Sc2ccncn2)c([N+](=O)[O-])c1 returned RAD52 inh inactive, AF4-AF9 inh inactive, S100A4 inh HTS inactive, ERAP1 inh inactive and GSIS activator 84.1.
Cc1ccc2c(c1)C=CC(C#N)N2C(=O)Oc1ccccc1 (stereo not given) was read as RAD52 inh inactive, AF4-AF9 inh inactive, S100A4 inh HTS inactive, ERAP1 inh inactive and GSIS activator inactive.
CC(C)(C)C1CCC(OC(=O)C[N+]2(C)CCCC2)CC1 (stereo not given) was read as RAD52 inh inactive, AF4-AF9 inh inactive, S100A4 inh HTS inactive, ERAP1 inh 41 and GSIS activator inactive.
C[C@H](CO)N1C[C@H](C)[C@H](CN(C)Cc2ccccc2)Oc2ccc(NC(=O)Nc3ccc(C(F)(F)F)cc3)cc2CC1=O was read as RAD52 inh inactive, AF4-AF9 inh inactive, S100A4 inh HTS inactive, ERAP1 inh inactive and GSIS activator inactive.
`O=C(NCc1ccccn1)c1coc(=O)c(Br)c1` gave GSIS activator 102.
For COCc1cn(CC[C@H]2CC[C@@H](NC(=O)Nc3ccc(F)cc3)[C@@H](CO)O2)nn1 the results were RAD52 inh inactive, AF4-AF9 inh inactive, S100A4 inh HTS inactive, ERAP1 inh inactive and GSIS activator inactive.
NC(=O)C1(N2CCCCC2)CCN(c2ccc3nnc(-c4ccccc4)n3n2)CC1 was read as RAD52 inh inactive, AF4-AF9 inh inactive, S100A4 inh HTS inactive, ERAP1 inh inactive and GSIS activator inactive.
For CSc1ccccc1NC(=O)CN1c2ccccc2CC1C (stereo not given) the results were RAD52 inh inactive, AF4-AF9 inh 51.0, S100A4 inh HTS inactive, ERAP1 inh inactive and GSIS activator inactive.
Screening O=C(Cn1cnc2c(OCc3ccccc3)ncnc21)N[C@H](CO)Cc1cc2ccccc2[nH]1 returned RAD52 inh inactive, AF4-AF9 inh inactive, S100A4 inh HTS inactive, ERAP1 inh inactive and GSIS activator 49.
CCn1c(O)c(/C=C2\C=NN=C2c2ccccc2)sc1=S was read as RAD52 inh inactive, S100A4 inh HTS inactive, ERAP1 inh inactive and GSIS activator inactive.
`C[C@@H]1CCc2cnnn2COC[C@H](Cc2ccccc2)NC1=O` gave GSIS activator inactive.
`COc1ccccc1Nc1ccc2c(O)cc(S(=O)(=O)O)cc2c1` gave RAD52 inh inactive, AF4-AF9 inh inactive, S100A4 inh HTS inactive, ERAP1 inh 38 and GSIS activator inactive.
`COc1ccc2c3c([nH]c2c1)[C@@H](CO)N(Cc1ccccn1)CC31CN(C(C)=O)C1` gave GSIS activator inactive.
CN(C)CC#Cc1ccc([C@@H]2[C@@H](CO)N3CCCCN(C(=O)Nc4ccccc4F)C[C@@H]23)cc1 was read as RAD52 inh 53.6, AF4-AF9 inh inactive, S100A4 inh HTS inactive, ERAP1 inh inactive and GSIS activator inactive.
CC(C)CC#Cc1ccc2c(c1)O[C@@H](CN(C)Cc1cccc(F)c1)[C@H](C)CN([C@@H](C)CO)S2(=O)=O was read as RAD52 inh inactive, AF4-AF9 inh inactive, S100A4 inh HTS inactive, ERAP1 inh inactive and GSIS activator 95.
`Cc1cccc(N(Cc2ccccc2)C(=O)CCl)c1` gave RAD52 inh inactive, AF4-AF9 inh inactive, S100A4 inh HTS inactive, ERAP1 inh inactive and GSIS activator 97.2.
For COc1ccc(CNC(=O)C[C@H]2C[C@@H]3c4cc(NS(=O)(=O)c5ccc(F)cc5)ccc4O[C@@H]3[C@H](CO)O2)cc1 the results were RAD52 inh inactive, AF4-AF9 inh inactive, S100A4 inh HTS inactive, ERAP1 inh inactive and GSIS activator inactive.
Screening COc1cc(CN2CCC(n3nccc3NC(=O)C3CCOC3)CC2)ccc1F (stereo not given) returned RAD52 inh inactive, AF4-AF9 inh inactive, S100A4 inh HTS inactive, ERAP1 inh inactive and GSIS activator 45.
`O=C(CSc1ncnc2scc(-c3ccccc3)c12)Nc1ccc(C(=O)O)cc1` gave RAD52 inh inactive, AF4-AF9 inh inactive, S100A4 inh HTS inactive and GSIS activator 146.7.
For COc1ccc(S(=O)(=O)N(C)C[C@H]2Oc3ccc(NS(C)(=O)=O)cc3CC(=O)N([C@@H](C)CO)C[C@@H]2C)cc1 the results were RAD52 inh inactive, AF4-AF9 inh inactive, S100A4 inh HTS inactive, ERAP1 inh inactive and GSIS activator inactive.
`COc1ccc(Nc2oc(-c3ccc(F)cc3)nc2C#N)cc1` gave RAD52 inh inactive, AF4-AF9 inh inactive, S100A4 inh HTS inactive and GSIS activator inactive.
